Publication PMC6766976 (Journal of Clinical Pharmacology, 2019)
Read-outs that look alike come from different tables or passages of the source.

Legend:
[1] = type: in vivo, human
[2] = Safety and tolerability assessments in the hepatic impairment study; type: in vivo, human; conditions: Single 15-mg dose
Procedure, shortened: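 Open-label, single-dose study in subjects with mild or moderate hepatic impairment (Child-Pugh) and normal-function controls. Subjects were confined from the day before dosing and given the oral extended-release test compound after a 10-hour fast, then fasted 4 h post-dose. Adverse events, hematology, blood chemistry, vital signs, ECGs and physical exams were monitored. Treatment-emergent events were tabulated per hepatic group by MedDRA class and term.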

[3] = Over the range of IR and ER doses evaluated in clinical studies; cited from earlier work
[4] = cited from earlier work
cytochrome P450 (CYP) 3A = conditions: cited from earlier work
[5] = cited from earlier work; remark: listed apart in the source
[6] = cited from earlier work; remark: listed apart in the source
plasma proteins = conditions: ref data on file at AbbVie; cited from earlier work
[7] = cited from earlier work; remark: listed apart in the source
JAK 1 = conditions: cited from earlier work
JAK 2 = conditions: cited from earlier work
JAK 3 = conditions: cited from earlier work
Tyk2 = conditions: cited from earlier work
[8] = Moderate hepatic impairment (outlier excluded)
[9] = Subjects with mild and moderate hepatic impairment
[10] = IR formulation, relative to upadacitinib alone

AUC lower compared with mean AUC in subjects with normal hepatic function ([1]; 1 subject in the moderate hepatic impairment group (excluded from analyses)): approximately 70% | Plasma concentration at 120 hours ([1]; All subjects and all groups, lower limit of quantitation 0.05 ng/mL): below the assay limit of quantification | AUC central value higher compared with normal hepatic function ([1]; Mild hepatic impairment): 28% | Cmax central value compared with normal hepatic function ([1]; Mild hepatic impairment): similar | β (terminal-phase elimination rate constant) versus normal hepatic function ([1]; Mild hepatic impairment, ANCOVA): no statistically significant difference | AUC central value higher compared with normal hepatic function [1, 8]: 24% | Cmax central value higher compared with normal hepatic function [1, 8]: 43% | Increase in upadacitinib exposure, AUC [1, 9]: < 30% | Increase in upadacitinib exposure, Cmax [1, 9]: < 45%
SMILES: CC[C@@H]1CN(C(=O)NCC(F)(F)F)C[C@@H]1c1cnc2cnc3[nH]ccc3n12 [upadacitinib]
Changes in vital signs or hematology measurements [2]: No clinically significant changes | Tolerability ([2]; all subjects): well tolerated | Plasma exposure dose and time dependence [3]: approximately dose proportional and time independent | Dose eliminated unchanged in urine ([4]; IR dose): Approximately 20% | Dose eliminated in urine and feces as metabolites ([4]; ref data on file at AbbVie): approximately 30% | Substrate status for cytochrome P450 (CYP) 3A (cytochrome P450 (CYP) 3A; Evaluated in phase 1 drug-interaction study with ketoconazole): nonsensitive substrate | Increase in plasma AUC with coadministration of ketoconazole (cytochrome P450 (CYP) 3A; [10]): 75% | Increase in plasma Cmax with coadministration of ketoconazole (cytochrome P450 (CYP) 3A; [10]): 70% | Increase in upadacitinib exposure with a high-fat meal [5]: Approximately 20% | AUC higher compared with normal renal function ([6]; Mild renal impairment): 18% | Cmax compared with normal renal function ([6]; Mild, moderate and severe renal impairment): similar | AUC higher compared with normal renal function ([6]; Moderate renal impairment): 33% | AUC higher compared with normal renal function ([6]; Severe renal impairment): 44% | Plasma protein binding (plasma proteins): not extensively bound to plasma proteins | Impact of baseline AST, ALT and bilirubin on upadacitinib exposure ([7]; Phase 1 to 3 studies, healthy subjects and subjects with RA): no impact | Correlation of CYP2D6 metabolic phenotype with upadacitinib clearance [7]: not correlated | Effect of age, weight, sex, race and ethnicity on upadacitinib exposure [7]: no clinically relevant effect | Inhibition of JAK 1 (JAK 1): potently inhibits | Potency against JAK 2 compared with JAK 1 (JAK 2): less potent | Potency against JAK 3 compared with JAK 1 (JAK 3): less potent | Potency against Tyk2 compared with JAK 1 (Tyk2): less potent
